From ChEMBL document CHEMBL1122125, “Synthesis and in vivo antitumor activity of potential 5-fluorouracil prodrugs” (1982)

Tests used:
Format in all cases: functional
[1] = tested on: L1210; experiment: Evaluated for cytotoxicity against L1210 mouse leukemia cells; conditions: read-out: ID50 (the source's name)
Outline: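 L1210 murine leukemia cells in Eagle's minimal essential medium with 15% fetal calf serum, streptomycin (100 μg/mL), penicillin (100 units/mL) and 0.05 mM 2-mercaptoethanol. Cells counted by Coulter counter after 48 h exposure. ID50 is the 50% growth-inhibitory dose. Triplicate assays, standard deviation ±10%.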

[2] = tested on: Mus musculus; experiment: Antitumor activity was determined for survival range of mice against P-388 leukemia in mice at a dose of 340 mg/kg
Outline: (§1)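 Male B6D2F1J mice implanted ip with 10⁶ P-388 cells on day 0; test agents given ip on days 1–4 (qd × 4) in sterile saline, or in 10% Tween 80 for the lipophilic thioether. Groups of 5 treated mice, with 10–17 untreated controls per experiment. Mice weighed on days 1 and 7 to give the 7-day weight change in g and %. Survival recorded in days as median and range.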

[3] = tested on: Mus musculus; experiment: Antitumor activity was determined for median survival of mice against P-388 leukemia in mice at a dose of 680 mg/kg; outline: as §1
[4] = tested on: Mus musculus; experiment: Antitumor activity was determined for 7-day average percent weight change against P-388 leukemia in mice at a dose of 680 mg/kg
Outline: (§2)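 Male B6D2F1J mice given 10⁶ P-388 cells ip on day 0, then treated ip once daily on days 1-4 (qd × 4), 5 mice per dose group. Compounds dosed in sterile saline, except one lipophilic thioether given in 10% Tween 80. Mice weighed on days 1 and 7; mean weight per mouse on day 1 and 7-day weight change reported in g and as percent.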

[5] = tested on: Mus musculus; experiment: Antitumor activity was determined for 7-day average percent weight change against P-388 leukemia in mice at a dose of 600 mg/kg; outline: as §2
[6] = tested on: Mus musculus; experiment: Antitumor activity was determined for median survival of mice against P-388 leukemia in mice at a dose of 600 mg/kg; outline: as §1
[7] = tested on: Mus musculus; experiment: Antitumor activity was determined for average weight on day 1 against P-388 leukemia in mice at a dose of 680 mg/kg
Outline: (§3)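 Male B6D2F1J mice, groups of 5, inoculated ip with 10⁶ P-388 cells on day 0. Drug given ip on days 1-4 (qd × 4) in sterile saline, or in 10% Tween 80 for the poorly water-soluble thioether. Average weight per mouse recorded on day 1, with reweighing on day 7 for percent weight change. Untreated control groups had 10-17 animals per experiment.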

[8] = tested on: Mus musculus; experiment: Antitumor activity was determined for median survival of mice against P-388 leukemia in mice at a dose of 85 mg/kg; outline: as §1
[9] = tested on: Mus musculus; experiment: Antitumor activity was determined for average weight on day 1 against P-388 leukemia in mice at a dose of 340 mg/kg; outline: as §3
[10] = tested on: Mus musculus; experiment: Antitumor activity was determined for survival range of mice against P-388 leukemia in mice at a dose of 600 mg/kg; outline: as §1
[11] = tested on: Mus musculus; experiment: Antitumor activity was determined for 7-day average percent weight change against P-388 leukemia in mice at a dose of 340 mg/kg; outline: as §2

CC[C@H]1OC(n2cc(F)c(=O)[nH]c2=O)[C@H](O)[C@@H]1O (stereo partly specified)
IC50 [1]: 19 µM
Survival range [2]: 15
Survival median [3]: 17
Weight change [4]: -5%
Weight change [5]: -10%
Survival median [6]: 18
Average weight [7]: 25.8 g mouse-1
Survival median [8]: 13
Average weight [9]: 27.8 g mouse-1
Survival range [10]: 17
Weight change [11]: 5%
